Results from ChEMBL document CHEMBL3808334, “Synthesis and in vitro evaluation of novel triazine analogues as anticancer agents and their interaction studies with bovine serum albumin” (Eur J Med Chem, 2016).

Columns and labels:
Assay type in all cases: functional
MDA-MB-435 = test: Growth inhibition of human MDA-MB-435 cells incubated for 48 hrs by sulforhodamine B assay; conditions: MDA-MB-435, 48 h
Summary of the method: (§1)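 Cells were plated at 5,000–40,000 per well according to doubling time and preincubated 24 h at 37 °C in 5% CO2; time-zero plates were then TCA-fixed. Five concentrations (10-fold or ½-log dilutions, DMSO stock) were incubated 48 h. Cells were TCA-fixed, stained with 0.4% SRB and read at 515 nm. GI50 was taken where [(Ti−Tz)/(C−Tz)]×100 = 50.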

[1] = Growth inhibition of human PC3 cells assessed as cell growth at 10 uM incubated for 48 hrs by sulforhodamine B assay; conditions: PC-3, 48 h, read-out: Activity
[2] = Growth inhibition of human Caki1 cells assessed as cell growth at 10^-8 M incubated for 48 hrs by sulforhodamine B assay; conditions: CAKI-1, 48 h, read-out: Activity
Summary of the method: (§2)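 Cells seeded at 5,000–40,000/well according to doubling time and preincubated 24 h at 37 °C, 5% CO2. Time-zero plates were TCA-fixed. DMSO concentrate was diluted in medium with 50 µg/ml gentamicin to give five concentrations (10-fold or ½ log steps), then exposed 48 h. Cells were TCA-fixed, stained with 0.4% SRB and read at 515 nm. Percent growth was taken against time-zero and control; GI50, TGI and LC50 derived.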

SR [3] = test: Growth inhibition of human SR cells assessed as cell growth at 10 uM incubated for 48 hrs by sulforhodamine B assay; conditions: read-out: Activity
KM12 = test: Growth inhibition of human KM12 cells assessed as cell growth at 10^-7 M incubated for 48 hrs by sulforhodamine B assay; conditions: KM12, 48 h, read-out: Activity
SR [4] = test: Growth inhibition of human SR cells assessed as cell growth at 10^-5 M incubated for 48 hrs by sulforhodamine B assay; conditions: read-out: Activity
SK-MEL-28 [5] = test: Growth inhibition of human SK-MEL-28 cells incubated for 48 hrs by sulforhodamine B assay; conditions: SK-MEL-28, 48 h; summary of the method: as §1
[6] = Growth inhibition of human SF539 cells assessed as cell growth at 10^-8 M incubated for 48 hrs by sulforhodamine B assay; conditions: SF-539, 48 h, read-out: Activity
[7] = Growth inhibition of human OVCAR5 cells assessed as cell growth at 10^-5 M incubated for 48 hrs by sulforhodamine B assay; conditions: OVCAR-5, 48 h, read-out: Activity
[8] = Growth inhibition of human OVCAR4 cells incubated for 48 hrs by sulforhodamine B assay; conditions: OVCAR-4, 48 h; summary of the method: as §1
NCI/ADR-RES = test: Growth inhibition of human NCI/ADR-RES cells assessed as cell growth at 10^-5 M incubated for 48 hrs by sulforhodamine B assay; conditions: read-out: Activity
ACHN = test: Growth inhibition of human ACHN cells assessed as cell growth at 10^-5 M incubated for 48 hrs by sulforhodamine B assay; conditions: read-out: Activity
Summary of the method: (§3)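 Five-dose assay: five concentrations from 10-fold or ½-log serial dilutions. Cells are plated at 5,000–40,000 per well according to doubling time, grown 24 h, then exposed 48 h at 37 °C, 5% CO₂. Fixed with cold 50% TCA (final addition) for 60 min at 4 °C and stained with 0.4% SRB in 1% acetic acid. Bound dye is solubilized in 10 mM Tris base and read at 515 nm. GI₅₀ is where [(Ti−Tz)/(C−Tz)]×100 = 50, with a time-zero plate as Tz.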

[9] = Growth inhibition of human SNB75 cells assessed as cell growth at 10 uM incubated for 48 hrs by sulforhodamine B assay; conditions: SNB-75, 48 h, read-out: Activity
[10] = Growth inhibition of human TK10 cells assessed as cell growth at 10^-4 M incubated for 48 hrs by sulforhodamine B assay; conditions: TK-10, 48 h, read-out: Activity
A498 = test: Growth inhibition of human A498 cells incubated for 48 hrs by sulforhodamine B assay; conditions: A498, 48 h; summary of the method: as §3
NCI-H23 = test: Growth inhibition of human NCI-H23 cells incubated for 48 hrs by sulforhodamine B assay; conditions: NCI-H23, 48 h; summary of the method: as §1
Malme-3M = test: Growth inhibition of human MALME-3M cells assessed as cell growth at 10^-8 M incubated for 48 hrs by sulforhodamine B assay; conditions: read-out: Activity
SK-MEL-28 [11] = test: Growth inhibition of human SK-MEL-28 cells assessed as cell growth at 10^-8 M incubated for 48 hrs by sulforhodamine B assay; conditions: SK-MEL-28, 48 h, read-out: Activity
[12] = Growth inhibition of human SKOV3 cells assessed as cell growth at 10^-8 M incubated for 48 hrs by sulforhodamine B assay; conditions: SK-OV-3, 48 h, read-out: Activity
EKVX [13] = test: Growth inhibition of human EKVX cells assessed as cell growth at 10^-7 M incubated for 48 hrs by sulforhodamine B assay; conditions: read-out: Activity; summary of the method: as §2
EKVX [14] = test: Growth inhibition of human EKVX cells assessed as cell growth at 10 uM incubated for 48 hrs by sulforhodamine B assay; conditions: read-out: Activity
Summary of the method: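 Primary screen at one dose (10 µM) across 60 human cancer cell lines. Readout was growth percent relative to untreated control and time-zero.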

MDA-MB-468 = test: Growth inhibition of human MDA-MB-468 cells assessed as cell growth at 10^-7 M incubated for 48 hrs by sulforhodamine B assay; conditions: MDA-MB-468, 48 h, read-out: Activity
[15] = Growth inhibition of human SKOV3 cells assessed as cell growth at 10^-6 M incubated for 48 hrs by sulforhodamine B assay; conditions: SK-OV-3, 48 h, read-out: Activity
M14 = test: Growth inhibition of human M14 cells incubated for 48 hrs by sulforhodamine B assay; conditions: M14, 48 h; summary of the method: as §1
SK-MEL-2 = test: Growth inhibition of human SK-MEL-2 cells assessed as cell growth at 10 uM incubated for 48 hrs by sulforhodamine B assay; conditions: SK-MEL-2, 48 h, read-out: Activity
[16] = read-out: LC50 (the source's name)
[17] = read-out: pLC50 (the source's name) (converted)

SMILES: Fc1ccc(-c2nc(Nc3ccc(-c4nc5ccccc5[nH]4)cc3)nc(N3CCOCC3)n2)cc1
- GI50 (MDA-MB-435; read-out: GI50): 1.94 µM
- TGI (MDA-MB-435; read-out: TGI): 4.04 µM
- GI50 (MDA-MB-435; read-out: pGI50 (converted)): 1.95 µM
- TGI (MDA-MB-435; read-out: pTGI (converted)): 4.07 µM
- growth at 10 µM [1]: 2.31%
- growth at 0.01 µM [2]: 94%
- growth at 10 µM (SR [3]): 6.01%
- growth at 0.1 µM (KM12): 98%
- growth at 10 µM (SR [4]): -15%
- GI50 (SK-MEL-28 [5]; read-out: GI50): 1.8 µM
- CC50 (SK-MEL-28 [5]; [16]): > 100 µM
- TGI (SK-MEL-28 [5]; read-out: TGI): 4.28 µM
- GI50 (SK-MEL-28 [5]; read-out: pGI50 (converted)): 1.78 µM
- CC50 (SK-MEL-28 [5]; [17]): > 100 µM
- TGI (SK-MEL-28 [5]; read-out: pTGI (converted)): 4.27 µM
- growth at 0.01 µM [6]: 98%
- growth at 10 µM [7]: -5%
- GI50 ([8]; read-out: GI50): 3.13 µM
- CC50 [8, 16]: > 100 µM
- TGI ([8]; read-out: TGI): 13 µM
- GI50 ([8]; read-out: pGI50 (converted)): 3.16 µM
- CC50 [8, 17]: > 100 µM
- TGI ([8]; read-out: pTGI (converted)): 13.2 µM
- growth at 10 µM (NCI/ADR-RES): 10%
- growth at 10 µM (ACHN): 3%
- growth at 10 µM [9]: -19.2%
- growth at 100 µM [10]: -27%
- GI50 (A498; read-out: GI50): 1.52 µM
- CC50 (A498; [16]): 8.42 µM
- TGI (A498; read-out: TGI): 3.57 µM
- GI50 (A498; read-out: pGI50 (converted)): 1.51 µM
- CC50 (A498; [17]): 8.51 µM
- TGI (A498; read-out: pTGI (converted)): 3.55 µM
- GI50 (NCI-H23; read-out: GI50): 2.57 µM
- CC50 (NCI-H23; [16]): > 100 µM
- TGI (NCI-H23; read-out: TGI): 9.9 µM
- GI50 (NCI-H23; read-out: pGI50 (converted)): 2.57 µM
- CC50 (NCI-H23; [17]): > 100 µM
- TGI (NCI-H23; read-out: pTGI (converted)): 10 µM
- growth at 0.01 µM (Malme-3M): 96%
- growth at 0.01 µM (SK-MEL-28 [11]): 101%
- growth at 0.01 µM [12]: 99%
- growth at 0.1 µM (EKVX [13]): 91%
- growth at 10 µM (EKVX [14]): 7.91%
- growth at 0.1 µM (MDA-MB-468): 106%
- growth at 1 µM [15]: 101%
- GI50 (M14; read-out: GI50): 1.94 µM
- CC50 (M14; [16]): 8.37 µM
- TGI (M14; read-out: TGI): 4.03 µM
- GI50 (M14; read-out: pGI50 (converted)): 1.95 µM
- CC50 (M14; [17]): 8.32 µM
- TGI (M14; read-out: pTGI (converted)): 4.07 µM
- growth at 10 µM (SK-MEL-2): -19.2%
